Test results: ChEMBL document CHEMBL2331492, “Synthesis and biological evaluation of new cytotoxic indazolo[4,3-gh]isoquinolinone derivatives” (Bioorg Med Chem Lett, 2013)
pEC50: −log10 of the molar value. Activity calls are given as the source filed them. The calls are words filed in the database; no cut-off is given here.

Experiments:
[1] = Antiproliferative activity against human KB/HeLa cells after 48 hrs; assay type: functional, cell-based
Method in brief: (§1)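 Cells seeded in supplier-recommended growth medium at line-adapted densities (linear signal range), grown 24 h at 37 °C/5% CO2, then exposed to compound; highest concentration 3.16 μM. After 45 h, resazurin (0.2 mg/mL in DPBS) added for 3 h; fluorescence at 590 nm read at 48 h. % efficacy vs untreated cells and cell-free blanks; EC50 by nonlinear regression from at least two independent assays.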

DNA = test: Binding affinity to calf thymus DNA up to 5 mM; assay type: nucleic-acid assay; conditions: Bos taurus
Method in brief: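 UV-vis absorbance shift assay. Stocks of up to 5 mM were made in 5% DMSO or methanol. They were diluted in pH 7 phosphate buffer (5 mM NaH2PO4, 5 mM Na2HPO4, 70 mM NaCl) to give a maximum absorbance of about 1–2. Spectra were taken from 230–600 nm with and without 2 mg/ml calf thymus DNA, and peak shifts were compared.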

[2] = Antiproliferative activity against human RKOp27IND cells after 48 hrs; assay type: functional, cell-based; method in brief: as §1
SF-268 [3] = test: Antiproliferative activity against human SF268 cells after 48 hrs; assay type: functional, cell-based; conditions: SF-268, 48 h; method in brief: as §1
[4] = Antiproliferative activity against human RKOp27 cells after 48 hrs; assay type: functional, cell-based; conditions: RKOp27, 48 h; method in brief: as §1
NCI-H460 [5] = test: Antiproliferative activity against human NCI-H460 cells after 48 hrs; assay type: functional, cell-based; conditions: NCI-H460, 48 h; method in brief: as §1
SK-OV-3 [6] = test: Antiproliferative activity against human SKOV3 cells after 48 hrs; assay type: functional, cell-based; conditions: SK-OV-3, 48 h; method in brief: as §1
[7] = Cell cycle arrest in human KB/HeLa cells assessed as accumulation at S phase at < 6 uM after 24 hrs by flow cytometry analysis; assay type: functional, cell-based
Method in brief: (§2)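 Exponentially dividing KB/HeLa cells (ATCC CCL17) were exposed at 37 °C to a range of compound concentrations and compared with untreated controls. Cells were prepared with the CycleTEST PLUS kit. DNA content was measured by flow cytometry (FACSCalibur), and phase distribution was derived with cell cycle analysis software.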

[8] = Cell cycle arrest in human KB/HeLa cells assessed as accumulation at S phase at < 4 uM after 24 hrs by flow cytometry analysis; assay type: functional, cell-based; method in brief: as §2
[9] = Cell cycle arrest in human KB/HeLa cells assessed as accumulation at S phase up to 11 uM after 24 hrs by flow cytometry analysis; assay type: functional, cell-based; method in brief: as §2
[10] = Cell cycle arrest in human KB/HeLa cells assessed as accumulation at S phase at < 7 uM after 24 hrs by flow cytometry analysis; assay type: functional, cell-based; method in brief: as §2
SF-268 [11] = test: Antiproliferative activity against human SF268 cells at 3.16 uM after 48 hrs; assay type: functional; conditions: SF-268, 48 h
Method in brief: (§3)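 Cells were seeded in the supplier-recommended medium and grown 24 h at 37 °C/5% CO2 before compound addition. Resazurin (0.2 mg/mL in DPBS) was added after 45 h, and fluorescence at 590 nm was read at 48 h total. % inhibition at the highest concentration (3.16 μM) was scored against untreated cells and cell-free blanks on each plate. Data came from at least two independent assays.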

[12] = Antiproliferative activity against human RKOp27IND cells at 3.16 uM after 48 hrs; assay type: functional; method in brief: as §3
SK-OV-3 [13] = test: Antiproliferative activity against human SKOV3 cells at 3.16 uM after 48 hrs; assay type: functional; conditions: SK-OV-3, 48 h; method in brief: as §3
NCI-H460 [14] = test: Antiproliferative activity against human NCI-H460 cells at 3.16 uM after 48 hrs; assay type: functional; conditions: NCI-H460, 48 h; method in brief: as §3
[15] = Antiproliferative activity against human KB/HeLa cells at 3.16 uM after 48 hrs; assay type: functional; method in brief: as §3
[16] = Antiproliferative activity against human RKOp27 cells at 3.16 uM after 48 hrs; assay type: functional; conditions: RKOp27, 48 h; method in brief: as §3

SMILES	pEC50 [1]	Activity (DNA)	pEC50 [2]	pEC50 (SF-268 [3])	pEC50 [4]	pEC50 (NCI-H460 [5])	pEC50 (SK-OV-3 [6])	further results
CN(C)CCn1nc2c3c(c(NCCCCN4CC4)ccc31)C(=O)c1ccncc1-2	7.10	Active	5.99	6.38	6.00	7.15	6.28	–
CN(C)CCn1nc2c3c(c(NCC/C=C\CCOS(C)(=O)=O)ccc31)C(=O)c1ccncc1-2	6.12	–	5.58	5.51	6.20	5.66	5.27	–
CN(C)CCn1nc2c3c(c(NCCc4c[nH]cn4)ccc31)C(=O)c1ccncc1-2	–	–	5.32	–	5.88	5.52	5.78	–
O=C1c2c(O)ccc(O)c2C(=O)c2c(NCCNCCO)ccc(NCCNCCO)c21 [MITOXANTRONE]	6.44	Active	6.12	6.49	7.05	6.92	6.92	–
CN(C)CCn1nc2c3c(c(NCC/C=C\CCN4CC4)ccc31)C(=O)c1ccncc1-2	6.37	–	5.92	5.77	6.54	6.23	5.75	Activity [7]: Active
CN(C)CCn1nc2c3c(c(NCCc4cccs4)ccc31)C(=O)c1ccncc1-2	–	–	5.32	–	5.51	5.83	5.49	–
CN(C)CCn1nc2c3c(c(N(C)C)ccc31)C(=O)c1ccncc1-2	5.66	Active	5.51	5.87	5.58	6.11	5.68	–
CN(C)CCn1nc2c3c(c(NCCC4CCCN4C)ccc31)C(=O)c1ccncc1-2 (stereo unspecified)	–	Active	6.34	–	6.43	6.80	6.44	–
CN(C)CCn1nc2c3c(c(NCCCCCCN4CC4)ccc31)C(=O)c1ccncc1-2	6.47	Active	5.89	6.12	6.89	6.70	6.11	Activity [8]: Active
CN(C)CCn1nc2c3c(c(NCCC#CCCN4CC4)ccc31)C(=O)c1ccncc1-2	6.85	Active	6.46	6.62	7.15	7.22	6.51	Activity [9]: inactive
CN(C)CCn1nc2c3c(c(NCCCCCCOS(C)(=O)=O)ccc31)C(=O)c1ccncc1-2	5.78	–	5.71	5.86	6.29	6.09	5.44	–
CN(C)CCSCCNc1ccc2c3c(nn2CCN(C)C)-c2cnccc2C(=O)c13	6.12	–	5.75	5.63	6.04	6.51	6.15	–
CN(C)CCn1nc2c3c(c(NCCN4CC4)ccc31)C(=O)c1ccncc1-2	7.15	–	5.98	6.16	7.10	7.10	6.41	–
CN(C)CCn1nc2c3c(c(NCC/C=C/CCN4CC4)ccc31)C(=O)c1ccncc1-2	5.91	–	5.56	5.52	6.14	6.16	5.49	Activity [10]: Active
CN(C)CCn1nc2c3c(c(NCCSCCO)ccc31)C(=O)c1ccncc1-2	6.02	Active	5.97	6.18	6.26	6.82	6.40	–
CSCCCNc1ccc2c3c(nn2CCN(C)C)-c2cnccc2C(=O)c13	–	–	5.32	–	5.53	6.17	5.87	–
c1ccc2nc3ccccc3cc2c1	–	Active	–	–	–	–	–	–
CN(C)CCn1nc2c3c(c(NCCCCOS(C)(=O)=O)ccc31)C(=O)c1ccncc1-2	5.50	–	–	–	5.93	5.97	–	inhibition at 3.16 µM (SF-268 [11]): < 30%; inhibition at 3.16 µM [12]: < 30%; inhibition at 3.16 µM (SK-OV-3 [13]): < 30%
CN(C)CCn1nc2c3c(c(NCCCCCCc4ccc(N(CCCl)CCCl)cc4)ccc31)C(=O)c1ccncc1-2	–	–	–	–	–	–	–	inhibition at 3.16 µM (NCI-H460 [14]): < 30%; inhibition at 3.16 µM (SF-268 [11]): < 30%; inhibition at 3.16 µM [15]: < 30%; inhibition at 3.16 µM [16]: < 30%; inhibition at 3.16 µM [12]: < 30%; inhibition at 3.16 µM (SK-OV-3 [13]): < 30%
CN(C)CCn1nc2c3c(c(NCCC#CCCOS(C)(=O)=O)ccc31)C(=O)c1ccncc1-2	6.41	–	6.01	6.12	6.33	6.39	6.14	–
CN(C)CCn1nc2c3c(c(NCCc4c[nH]c5ccccc45)ccc31)C(=O)c1ccncc1-2	–	inactive	5.82	–	5.88	5.88	5.82	–
CN(C)CCn1nc2c3c(c(NCCOS(C)(=O)=O)ccc31)C(=O)c1ccncc1-2	6.82	–	5.74	6.41	6.77	6.60	6.26	–
CN(C)CCn1nc2c3c(c(NCCc4ccccn4)ccc31)C(=O)c1ccncc1-2	–	–	5.42	–	5.57	6.00	5.85	–
CN(C)CCn1nc2c3c(c(NCCC#CCCO)ccc31)C(=O)c1ccncc1-2	5.86	Active	5.49	5.46	5.79	6.17	5.92	–
CN(C)CCn1nc2c3c(c(NCCCCc4ccc(N(CCCl)CCCl)cc4)ccc31)C(=O)c1ccncc1-2	5.61	–	5.79	5.38	5.92	5.42	–	inhibition at 3.16 µM (SK-OV-3 [13]): < 30%
